GPR7 antagonist = human neuropeptides B/W receptor 1 antagonism; inhibition, % at 4.4 µM; 290,000 tested, 1.1% active; GPR7-expressing cells, fluorescence antagonist assay; P48145; AID 1861; in the data active = inhibition above about 16%, passing the limit was not always enough;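 note: cells stimulated with the agonist NPW; 0% = agonist with vehicle and 100% = vehicle without agonist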
Target sequence (P48145 whole entry, looked up): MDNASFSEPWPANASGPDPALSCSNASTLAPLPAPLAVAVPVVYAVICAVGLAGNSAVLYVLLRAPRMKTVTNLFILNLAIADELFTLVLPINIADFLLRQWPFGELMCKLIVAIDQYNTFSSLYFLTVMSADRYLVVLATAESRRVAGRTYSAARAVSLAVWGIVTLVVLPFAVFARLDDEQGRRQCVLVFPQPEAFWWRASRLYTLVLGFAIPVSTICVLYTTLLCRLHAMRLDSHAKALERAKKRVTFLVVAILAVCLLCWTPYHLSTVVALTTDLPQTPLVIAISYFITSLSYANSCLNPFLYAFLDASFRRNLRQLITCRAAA
DAGLB inhibitor = blocks human DAGLB lipase activity; HEK293T DAGLB membrane lysate, EnzChek fluorogenic substrate; inhibition, % at 5.17 µM; 340,000 tested, 0.059% active; in the data active = inhibition above about 34%;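 note: 0% = enzyme with vehicle and 100% = wells lacking enzyme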
MPTP block = permeability transition pore inhibition; 360,000 tested, 1.4% active; AID 602449; isolated mouse mitochondria, Ca2+ swelling absorbance, 30 min; inhibition, % at 10 µM;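 active = inhibition of 50% or more, scaled per plate between neutral and stimulator controls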;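 note: 0% = DMSO wells given calcium and 100% = 1 mM EGTA wells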
TAAR1 agonist = human TAAR1 agonism; Q96RJ0; CHO RD-HGA16 TAAR1, Fluo-8 calcium fluorescence; vehicle wells 0%, saturating PEA agonist 100%; activation, % at 3 µM; 360,000 tested, 0.99% active; AID 624467;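 active = activation above the mean activation of all test compounds in the run plus 3 SD, cut at about 38% in these data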
Target sequence (Q96RJ0 whole entry, looked up): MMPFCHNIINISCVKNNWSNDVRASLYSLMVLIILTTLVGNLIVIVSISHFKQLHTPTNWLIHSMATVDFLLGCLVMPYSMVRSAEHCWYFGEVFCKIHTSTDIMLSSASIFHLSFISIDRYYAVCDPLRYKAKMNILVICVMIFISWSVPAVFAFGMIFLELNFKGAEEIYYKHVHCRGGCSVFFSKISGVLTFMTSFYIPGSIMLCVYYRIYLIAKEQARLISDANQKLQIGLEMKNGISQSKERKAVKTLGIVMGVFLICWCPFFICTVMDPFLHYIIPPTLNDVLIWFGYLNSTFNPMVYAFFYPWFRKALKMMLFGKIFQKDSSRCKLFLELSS
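Test system: RD-HGA16 (CHO) cells co-expressing Gα16 and hTAAR1 | Doses: Single dose, 3 µM | Schedule: 17-24 h seeding, 75 min 37 °C dye, 30 min RT | Evaluation: % activation from peak over basal fluorescence ratio, DMSO-to-PEA scaled | Technique: Kinetic Fluo-8 calcium fluorescence | Benchmarks: Low control DMSO, high control PEA (EC100)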
TAAR1 antag = human TAAR1 antagonism; Q96RJ0; CHO RD-HGA16 TAAR1, Fluo-8 calcium fluorescence, antagonist; inhibition, % at 3 µM; 360,000 tested, 1.5% active; AID 624466;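 active = inhibition above a per-plate cutoff, the mean inhibition of test compounds on that plate plus 3 SD, cut at about 49% in these data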;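 note: 0% = DMSO plus EC80 beta-PEA response and 100% = DMSO alone without agonist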
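test system = CHO RD-HGA16 cells bearing hTAAR1 | replication = singlicate | controls = DMSO-only wells and EC80 β-PEA-stimulated wells | reagent = EC80 β-phenethylamine stimulus | read-out basis = percent inhibition of PEA-evoked calcium signal, max/basal emission ratio | schedule = seeding 17-24 h prior, 75-min 37 °C, 30-min RT dye loading | signal = kinetic Fluo-8 calcium fluorescence measurement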
GPR7 antag conf = human GPR7 antagonism, confirmation assay | shares compounds with GPR7 antagonist | 2,400 tested, 52% active | inhibition, % at 4.4 µM | GPR7-expressing cells, calcium fluorescence antagonist mode; in the data active = inhibition above about 24%;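 note: stimulated with the GPR7 agonist NPW; 0% = agonist plus vehicle and 100% = vehicle alone without agonist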
MCHR1 antagonist = MCHR1 (human) antagonism in GPR7 counter-screen. shares compounds with GPR7 antagonist. MCHR1-expressing cells, fluorescence antagonist assay. inhibition, % at 4.4 µM. 2,400 tested, 62% active; in the data active = inhibition above about 22%;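 note: 0% = vehicle with agonist and 100% = vehicle without agonist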
* marks the source's active call; other numbers are inactive results; nt = no result given. Shown are actives, neighbours in structure and some others; about 4% of the full set was active somewhere.

SMILES	GPR7 antagonist	DAGLB inhibitor	MPTP block	TAAR1 agonist	TAAR1 antag	GPR7 antag conf	MCHR1 antagonist
c1ccc2c3c([nH]c2c1)C1(CCCCC1)NCC3	11*	2	0	4	-25	2	18
CC(NC(=O)COC(=O)c1ccc2c(=O)n3c(nc2c1)CCCCC3)c1ccc(F)cc1 (stereo unspecified)	nt	0	-1	2	-15	nt	nt
CC(C)c1cccc(C(C)C)c1NC(=O)Cn1c(=O)cnc2ccccc21	22*	-4	1	8	10	10	13
Brc1cccc(OCCn2ccnc2)c1	24*	0	-1	10	-13	9	2
CCc1nc2c(OCCc3cccc(OC)c3)cccn2c1N(C=O)Cc1ccc(OC)cc1	nt	nt	1	-1	3	nt	nt
CCCCNC(=O)C[C@H]1C[C@@]2(C(=O)OC)C(=C[C@H](COCc3ccccc3)O[C@@H]2C)N(Cc2ccc3c(c2)OCO3)C1=O	nt	nt	nt	0	-10	nt	nt
O=C(c1cc2c(c(-c3cccc(-c4ccncc4)c3)n1)[C@@H](CCO)N(C(=O)c1ccc3c(c1)OCO3)C2)N1CCOCC1	nt	nt	1	0	-16	nt	nt
Nc1ccc(C(=O)N/N=C2\CCCc3c2[nH]c2ccccc32)cc1	-4	4	0	23	-8	nt	nt
O=C(NCCc1ccccc1)c1cc(S(=O)(=O)N2CCCC2)ccc1F	26*	-2	-1	5	-12	11	-4
Cc1ccc(S(=O)(=O)CCC(=O)OCC(=O)Nc2cccc(S(=O)(=O)N3CCCCC3)c2)cc1	nt	-2	25	11	13	nt	nt
O=C(NCC(c1ccco1)N1CCCCC1)c1ccc(NS(=O)(=O)c2ccc(F)cc2)cc1 (stereo unspecified)	4	2	0	2	-3	nt	nt
O=C(C[n+]1cc(-c2ccccc2)n2c1CCC2)Nc1nc(-c2ccccc2)cs1	-13	0	1	1	-14	nt	nt
N/C(=N\OC(=O)COc1ccc(Cl)cc1Br)c1cccnc1	24*	-10	-4	0	19	6	18
O=C(CCNS(=O)(=O)c1cccc2nsnc12)NC1CCCc2ccccc21 (stereo unspecified)	-7	-1	1	2	-6	nt	nt
COc1ccc(-c2c[n+]3c(n2-c2ccc(C)cc2)CCCCC3)cc1	25*	-6	5	0	-4	47*	38*
CO[C@@H]1[C@H](O)CC[C@]2(O)CN(c3ccc(F)cc3)[C@](C)([C@H](O)CC=C(C)C)[C@@H]12	nt	nt	nt	4	-22	nt	nt
COc1cc(N2CCCC2)c(OC)cc1/C=C1/NC(=S)NC1=O	32*	-105	2	45*	51*	41*	36*
CC(C)Oc1ccc2ccccc2c1CNC[C@H]1O[C@@H](n2ccc(N)nc2=O)[C@H](O)[C@@H]1O	nt	4	1	0	-7	nt	nt
O=C1c2ccccc2C(c2nnnn2-c2ccc3c(c2)OCCO3)N1CCCn1ccnc1 (stereo unspecified)	nt	nt	-1	0	-10	nt	nt
COc1ccccc1-c1nc(C(=O)NCC2CCCO2)cc2c1[nH]c1ccccc12 (stereo unspecified)	9	-6	0	nt	nt	nt	nt
O=C(NCc1ccccc1)C1CCCN(S(=O)(=O)c2ccc(-n3cnnn3)cc2)C1 (stereo unspecified)	23*	1	2	-3	5	8	6
CC(CCc1ccccc1)NC(=O)c1ccc(C(=O)NC(C)CCc2ccccc2)cc1 (stereo unspecified)	-11	2	1	1	-1	nt	nt
CSc1cccc(NC(=O)Cc2ccccc2[N+](=O)[O-])c1	27*	-2	-1	-1	5	-9	8
O=C(c1ccc(COc2ccccc2Br)cc1)N1CCCCC1	25*	-4	-1	8	41	36*	44*
O=[N+]([O-])c1ccc(CN2CCC(Cc3ccccc3)CC2)cc1	26*	-11	0	-2	0	13	33*
SMILES	GPR7 antagonist	DAGLB inhibitor	MPTP block	TAAR1 agonist	TAAR1 antag	GPR7 antag conf	MCHR1 antagonist
COc1ccc(-n2c(=S)[nH]c3cc(C(=O)NCc4ccccc4OC)ccc3c2=O)c(OC)c1	26*	-1	0	18	29	38*	39*
CC1CCC(N(C)C(=O)CN2C(=O)NC(c3ccccc3)(c3ccccc3)C2=O)CC1 (stereo unspecified)	nt	-3	0	0	-13	nt	nt
Cc1nc(C(=O)N2CCc3c([nH]c4ccccc34)C2c2cc(F)ccc2F)cs1 (stereo unspecified)	22*	-2	-1	0	13	1	9
COc1ccc(C(=O)/C=C/N(C)C)cc1	27*	4	1	4	1	-3	-5
COc1cccc(NC(=O)N2CCc3nc(NCc4cccc(Oc5ccccc5)c4)ncc3C2)c1	nt	nt	2	2	-4	nt	nt
CCOC(=O)N1CCN(S(=O)(=O)c2ccc(C(=O)N(CCCN(C)C)c3nc4ccc(CC)cc4s3)cc2)CC1	28*	2	0	5	-7	39*	17
C[C@@H]1CCCCO[C@H](CN(C)C(=O)Cc2ccccc2)[C@@H](C)CN([C@H](C)CO)C(=O)c2cc(N(C)C)ccc2O1	nt	3	-1	0	-4	nt	nt
O=C(C1CCC1)N1CCN(c2ccnc3cc(Cl)ccc23)CC1	5	-4	11	0	-26	nt	nt
Cc1cccc(C)c1NC(=O)CNc1ccccc1	-7	5	2	2	-12	nt	nt
O=C(COC(=O)c1cc(=O)[nH]c2ccccc12)Nc1nccs1	-6	-1	0	3	-2	nt	nt
CCOC(=O)N1CCN(C(=S)NC(C)(C)C)CC1	21*	2	3	21	1	-4	-7
O=C1CCCCCCC(=O)[C@H](O)C[C@H](c2ccccc2)O1	nt	nt	0	2	-24	nt	nt
CC1(C(=O)NS(=O)(=O)Cc2ccccc2)CCN1C(=O)Cc1cc(F)ccc1F (stereo unspecified)	nt	nt	2	3	-22	nt	nt
O=C(COC(=O)c1cc(-c2ccccc2)nc2ccccc12)Nc1ccc2c(c1)OCO2	10	-4	12	1	24	nt	nt
CCOc1cc(/C=N/NC(=O)c2cc3c(ccc4ccccc43)o2)ccc1O	-25	-7	1	1	35	nt	nt
Cc1ccc(-n2cccn2)c(CN2CCCC(C(=O)c3sccc3C)C2)c1 (stereo unspecified)	33*	-4	40	7	-9	39*	41*
O=C(NCCO)/C(=C\c1cccc([N+](=O)[O-])c1)NC(=O)c1cccs1	nt	2	-1	2	0	nt	nt
CCCCn1c(NS(=O)(=O)c2ccccc2)c(S(=O)(=O)c2ccc(C)cc2)c2nc3ccccc3nc21	31*	-14	11	17	9	35*	41*
COc1ccc(N(C(=O)C2CCCCC2)S(=O)(=O)c2cccc3cccnc23)cc1	21*	-7	1	1	-9	1	12
Cc1cc(C)c(C#N)c(SCC(O)CS(=O)(=O)Cc2ccccc2)n1 (stereo unspecified)	-4	-2	0	14	12	nt	nt
CC(C)C1=CC(=Nc2ccc(S(N)(=O)=O)cc2)C=C(C(C)C)C1=O	-7	-1	-1	8	-23	nt	nt
N#CC(C#N)=C1C=C2C=C(N3CCCCC3)CCC2CC1 (stereo unspecified)	74*	nt	nt	nt	nt	93*	109*
Nc1cnn(C2CCCO2)c(=O)n1 (stereo unspecified)	24*	-2	0	6	-13	0	-5

From PubChem
